Lung fibro prol = blocks proliferation of human lung fibroblasts | LL 47 human lung fibroblast viability, ATP luminescence; hits give low values | viability, % at 10 µM | 85,000 tested, 1.1% active;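 active = viability at or below 50% in the single dose screen; inactive = viability above 50%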;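 also: compound exposure lasted 72 h before the ATP readout; 100% = median luminescence of untreated cell-only wells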
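Signal: luminescent ATP detection, CellTiter-Glo; assay system: LL 47 human lung fibroblasts; input: 1,150 cells/well; incubation: overnight cell rest, 72 h compound treatment at 37 °C; measure: % viability versus median cells-only luminescence; medium: IMEM growth medium with 15% fetal bovine serum; dosing: compound addition at 0.1% DMSO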
bCat KO growth = beta-catenin-lacking colon tumor cell growth suppression. HCT116 beta-catenin knockout viability, CellTiter-Glo, 60 h; hits give low values. viability, % at 10 µM. 140,000 tested, 1.5% active. AID 818;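 active = viability at or under a set limit, the compound median less 4 SD, cut at about 6% in these data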;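 also: 0% = Hyamine 1622 control at 20 µM and 100% = untreated cell control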
H69AR growth 86K = growth inhibitors of human H69AR lung tumor cells. 85,000 tested, 6% active. H69AR lung tumor viability, ATP luminescence, 72 h; hits give low values. AID 598. viability, % at 10 µM;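 active = viability at or below 40%; inactive = viability above 40%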;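 also: multidrug resistant small cell line overexpressing MRP-1 efflux transporter; 100% = mean luminescence of untreated control wells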
PTEN del growth = PTEN-deleted cell growth suppression; HCT116 PTEN-null viability, CellTiter-Glo, 60 h; hits give low values; 140,000 tested, 1.2% active; AID 827; viability, % at 10 µM;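 active = viability at or below a set limit, 4 SD under the median of all tested compounds, cut at about 3.7% in these data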;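 also: PTEN knockout HCT116 line with beta catenin targeted HCT116 as companion control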
HUVEC prolif 384 = human endothelial cell proliferation inhibition. HUVEC proliferation, CellTiter-Glo luminescence, 72 h; hits give low values. viability, % at 10 µM (by protocol). 86,000 tested, 1.1% active. AID 648;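 active = viability at or below 30%; inactive = viability above 30%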;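 also: 100% = median luminescence of DMSO-only cell control wells on each plate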
Numbers without * were called inactive. The sample as a whole holds a higher share of hits than the screen did.

CC(C(=O)NC(=O)NC1CCCCC1)N1CCN(C(c2ccccc2)c2ccccc2)CC1 (stereo not drawn) was read as bCat KO growth 57.3 and PTEN del growth 47.4.
Screening CCOC(=O)C1CCN(C(=O)Cn2cc(C(=O)C3CC3)c3ccccc32)CC1 returned Lung fibro prol 82.2, bCat KO growth 89.4, H69AR growth 86K 39.8*, PTEN del growth 97.3 and HUVEC prolif 384 83.9.
For O=C(N/N=C\c1ccc(Cl)s1)c1ccc(Cn2cccn2)o1 the results were bCat KO growth 92.8 and PTEN del growth 101.4.
Screening CCC(=O)Nc1cccc(C(=O)/C=C/c2cc(Br)ccc2OC)c1 returned bCat KO growth 0.8* and PTEN del growth 0.7*.
COc1ccccc1Cn1c(/C=C/c2ccccc2)nc2ccccc21 was read as bCat KO growth 60.9 and PTEN del growth 59.5.
Screening CCOC(=O)COc1ccc2nsnc2c1Cl returned Lung fibro prol 115.3, bCat KO growth 82.5, H69AR growth 86K 84.4, PTEN del growth 96.5 and HUVEC prolif 384 99.4.
`COc1ccc2[nH]c(C)c(CCN(Cc3cccs3)C(=S)Nc3ccccc3)c2c1` gave Lung fibro prol 93.4, bCat KO growth 59.9, H69AR growth 86K 69.2, PTEN del growth 55.3 and HUVEC prolif 384 76.2.
`O=C(CSc1nnc(SCc2ccc(Cl)cc2)s1)N/N=C/c1c[nH]c2ccccc12` gave bCat KO growth 5.2* and PTEN del growth 14.4.
`CNCCCNCc1ccc(SC)cc1` gave bCat KO growth 95.8 and PTEN del growth 97.0.
CCOC(=O)c1cnc(-n2nc(C)cc2C)nc1Nc1ccc(C)cc1 was read as bCat KO growth 58.2 and PTEN del growth 70.8.
Screening O=c1c2c3nc4ccccc4nc3n(-c3ccc4c(c3)OCCO4)c2ncn1C1CCCC1 returned Lung fibro prol 13.2*, H69AR growth 86K 20.6* and HUVEC prolif 384 36.6.
For Cc1c(Cl)c([N+](=O)[O-])nn1CCCC(=O)Nc1ccc(Cl)cc1Cl the results were bCat KO growth 99.4 and PTEN del growth 100.4.
COc1ccccc1-c1cc(C(=O)N2CCN(c3ccccc3OC)CC2)no1 was read as Lung fibro prol 97.2, bCat KO growth 77.2, H69AR growth 86K 27.8*, PTEN del growth 55.0 and HUVEC prolif 384 77.3.
`O=S(=O)(Nc1cccc2nsnc12)c1ccccc1` gave Lung fibro prol 101.2, bCat KO growth 91.4, H69AR growth 86K 96.7, PTEN del growth 100.2 and HUVEC prolif 384 83.5.
For O=C(NCC1CCCO1)NC1(C(F)(F)F)Oc2ccccc2O1 (stereo not drawn) the results were Lung fibro prol 77.7, bCat KO growth 70.0, H69AR growth 86K 21.0*, PTEN del growth 67.5 and HUVEC prolif 384 71.4.
For Cc1cccc(C=Nc2ccccc2C(N)=O)c1 the results were Lung fibro prol 58.4, bCat KO growth 22.0, H69AR growth 86K 23.2*, PTEN del growth 23.6 and HUVEC prolif 384 62.7.
c1ccc(CCc2ccccc2-c2nc(-c3ccccn3)no2)cc1 was read as Lung fibro prol 92.8, bCat KO growth 83.0, H69AR growth 86K 33.9*, PTEN del growth 82.9 and HUVEC prolif 384 105.6.
Screening CCOC(=O)NC(NCCc1ccccc1)(C(F)(F)F)C(F)(F)F returned Lung fibro prol 98.1, bCat KO growth 100.7, H69AR growth 86K 12.2*, PTEN del growth 103.9 and HUVEC prolif 384 98.0.
`C=CCSc1nc2ccccc2n1C(=O)/C=C/c1ccc(OC)c(OC)c1` gave bCat KO growth 1.8* and PTEN del growth 1.8*.
Cc1[nH]nc2c1C(c1cc(Br)cs1)C(C#N)=C(N)O2 (stereo not drawn) was read as bCat KO growth 2.0* and PTEN del growth 2.1*.
`Cc1ccnc(NC(=O)c2ccccc2NC(=O)C(C)(C)C)c1` gave bCat KO growth 39.5, H69AR growth 86K 19.7*, PTEN del growth 32.0 and HUVEC prolif 384 62.4.
COc1ccc(CSC(=N)N)cc1[N+](=O)[O-] was read as Lung fibro prol 88.8, bCat KO growth 13.8, H69AR growth 86K 81.1, PTEN del growth 15.7 and HUVEC prolif 384 71.2.
For COc1ccc(CNC(=O)C(C#N)c2nc3ccccc3nc2N2CCCC2)cc1 (stereo not drawn) the results were Lung fibro prol 90.2, bCat KO growth 58.5, H69AR growth 86K 33.8*, PTEN del growth 54.6 and HUVEC prolif 384 72.4.
For O=C(c1ccco1)N1CCN(C(=O)c2cc(-c3ccncc3)nc3ccc(Br)cc23)CC1 the results were Lung fibro prol 84.2, H69AR growth 86K 38.6* and HUVEC prolif 384 65.0.
For Oc1ccc(CN2CCCc3ccccc32)c2cccnc12 the results were Lung fibro prol 58.6, bCat KO growth 10.2, H69AR growth 86K 33.7*, PTEN del growth 5.5 and HUVEC prolif 384 86.4.
`COc1ccc(C(=O)NC(NC(=S)Nc2ccc(S(N)(=O)=O)cc2)C(Cl)(Cl)Cl)cc1` (stereo not drawn) gave bCat KO growth 71.6 and PTEN del growth 71.9.
`Cc1ccc(C(=O)N/C(=C\c2ccco2)C(=O)NCCCn2ccnc2)cc1C` gave bCat KO growth 102.6 and PTEN del growth 100.9.
COc1ccc(/C=N/n2c(SC)nnc2-c2ccccc2)cc1C was read as Lung fibro prol 88.1, bCat KO growth 80.0, H69AR growth 86K 26.2*, PTEN del growth 68.5 and HUVEC prolif 384 86.9.
For COc1ccc(C2NC(C(=O)O)Cc3c2[nH]c2ccccc32)cc1OC (stereo not drawn) the results were Lung fibro prol 92.4, bCat KO growth 93.1, H69AR growth 86K 82.7, PTEN del growth 92.2 and HUVEC prolif 384 89.4.
For CCOC(=O)c1c(NC(=O)c2cc(C(C)C)on2)sc(C(C)=O)c1C the results were Lung fibro prol 99.0, bCat KO growth 18.2, H69AR growth 86K 66.1, PTEN del growth 40.0 and HUVEC prolif 384 58.7.
Screening CC(C)c1ccc(/C=N/NC(=O)c2nnn(-c3nonc3N)c2CSC2=NCCS2)cc1 returned bCat KO growth 46.1 and PTEN del growth 33.6.
For CCOC(=O)N1CCN(C(=O)c2ccccc2-c2ccccc2)CC1 the results were Lung fibro prol 67.5, bCat KO growth 19.9, H69AR growth 86K 18.8*, PTEN del growth 24.2 and HUVEC prolif 384 62.3.
For Cn1c(Cc2cccs2)nnc1SCC(=O)N1CCCc2ccccc21 the results were Lung fibro prol 101.5, bCat KO growth 102.1, H69AR growth 86K 91.6, PTEN del growth 103.8 and HUVEC prolif 384 84.3.
Screening CCOC(=O)c1ccc(NC(=O)C(C)N2C(=O)c3ccccc3C2=O)cc1 (stereo not drawn) returned Lung fibro prol 108.2, bCat KO growth 102.8, H69AR growth 86K 93.1, PTEN del growth 102.4 and HUVEC prolif 384 101.4.

Compound activity: PubChem, SRMLSC
